Measured values reported in ChEMBL document CHEMBL1147433, “Design of small molecule ketoamide-based inhibitors of cathepsin K” (Bioorg Med Chem Lett, 2004).
pIC50: −log10 of the molar value.

What was measured:
Cathepsin K [1] = biological target: T1, Cathepsin K (Homo sapiens, UniProt P43235); assay: Inhibitory activity against human cathepsin K
T1 sequence (P43235 whole entry): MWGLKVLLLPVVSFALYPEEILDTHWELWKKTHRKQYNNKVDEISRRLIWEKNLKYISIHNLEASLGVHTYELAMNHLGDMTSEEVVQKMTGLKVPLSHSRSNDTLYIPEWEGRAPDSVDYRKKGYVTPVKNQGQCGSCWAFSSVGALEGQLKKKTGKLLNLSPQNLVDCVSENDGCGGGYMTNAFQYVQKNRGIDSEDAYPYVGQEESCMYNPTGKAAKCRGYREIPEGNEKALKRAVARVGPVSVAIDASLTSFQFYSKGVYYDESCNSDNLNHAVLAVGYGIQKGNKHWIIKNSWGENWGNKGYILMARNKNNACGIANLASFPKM
Outline: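 Recombinant human cathepsin K activity was measured by fluorescence with Cbz-Phe-Arg-AMC as the substrate, in 100 mM NaOAc, 10 mM DTT and 120 mM NaCl at pH 5.5. IC50 values are the mean of two or three inhibition assays. Individual data points within each experiment fell within a 3-fold range of each other.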

[2] = PAPP (membrane permeability) in dog kidney cell monolayer assay; format: ADME, Canis lupus familiaris; details: read-out: Activity
[3] = Half-life in rat; format: ADME, organism-based; details: in vivo
[4] = Oral bioavailability in rat; format: ADME, organism-based; details: in vivo
[5] = Vss in rat; format: ADME, organism-based; details: in vivo, read-out: Vss
Cathepsin K [6] = biological target: T2, Cathepsin K (Rattus norvegicus, UniProt O35186); assay: Inhibitory activity against rat cathepsin K
T2 sequence (O35186 whole entry): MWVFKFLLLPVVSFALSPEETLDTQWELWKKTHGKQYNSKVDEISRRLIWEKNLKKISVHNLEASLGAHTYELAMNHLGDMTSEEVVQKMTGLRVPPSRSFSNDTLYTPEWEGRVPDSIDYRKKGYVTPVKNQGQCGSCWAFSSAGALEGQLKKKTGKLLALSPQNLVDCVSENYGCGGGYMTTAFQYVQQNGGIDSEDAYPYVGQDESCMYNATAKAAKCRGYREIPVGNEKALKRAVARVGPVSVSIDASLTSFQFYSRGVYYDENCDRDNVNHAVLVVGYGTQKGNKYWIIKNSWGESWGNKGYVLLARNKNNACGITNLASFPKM

[7] = Clearance in rat; format: ADME, organism-based; details: in vivo, read-out: Clearance (C1)

| Structure (SMILES) | pIC50 (Cathepsin K [1]) | further results |
| --- | --- | --- |
| CCCC[C@H](NC(=O)OC(C(C)(C)C)C(C)(C)C)C(=O)C(=O)N[C@H](C)c1ccccc1 | 9.15 | – |
| CCCC[C@H](NC(=O)OC(C)(C)C)C(=O)C(=O)NCc1cccs1 | 5.47 | – |
| CCCC[C@H](NC(=O)OC(C)(C)C)C(=O)C(=O)Nc1ccccc1 | 5.20 | – |
| CCCC[C@H](NC(=O)OC(C)(C)C)C(=O)C(=O)N[C@H](C)c1ccccc1 | 5.92 | – |
| CCCC[C@H](NC(=O)OC(CC(C)C)CC(C)C)C(=O)C(=O)N[C@H](C)c1ccccc1 | 7.16 | – |
| CCCC[C@H](NC(=O)OC(C(C)C)C(C)C)C(=O)C(=O)N[C@H](C)c1ccccc1 | – | Papp [2]: 5.7 ×10⁻⁶ cm/s; half-life [3]: 4.83 h; bioavailability [4]: 3%; Vd [5]: 1.9 L/kg; pIC50 (Cathepsin K [6]): 7.70; clearance [7]: 8.7 mL/min/kg |
| CCCC[C@H](NC(=O)OCC(C)(C)C)C(=O)C(=O)N[C@H](C)c1ccccc1 | 7.47 | – |
| CCCC[C@H](NC(=O)OC(C)(C)C)C(=O)C(=O)NCc1ccccc1 | 5.54 | – |
| CCCC[C@H](NC(=O)OC(C)(C)C)C(=O)C(=O)NC(C)(C)C | < 4.00 | – |
| CCCC[C@H](NC(=O)OC(C)(C)C)C(=O)C(=O)NCC | 4.74 | – |
| CCCC[C@H](NC(=O)OC(C)(C)C)C(=O)C(N)=O | 5.23 | – |
| CCCC[C@H](NC(=O)OC(CCC)CCC)C(=O)C(=O)N[C@H](C)c1ccccc1 | 7.49 | – |

Second part, led by results:

| pIC50 (Cathepsin K [1]) | Structure (SMILES) | further results |
| --- | --- | --- |
| 8.20 | CCCC[C@H](NC(=O)OC(C1CCCC1)C1CCCC1)C(=O)C(=O)N[C@H](C)c1ccccc1 | – |
| 7.12 | CCCC[C@H](NC(=O)OC(CC)CC)C(=O)C(=O)N[C@H](C)c1ccccc1 | – |
| 5.85 | CCCC[C@H](NC(=O)O[C@@H](CCCc1ccccc1)C(C)(C)C)C(=O)C(=O)N[C@H](C)c1ccccc1 | – |
| 7.70 | CCCC[C@H](NC(=O)OC(C)C(C)(C)C)C(=O)C(=O)N[C@H](C)c1ccccc1 (some centres undefined) | – |
| 5.04 | CCCC[C@H](NC(=O)OC(C)(C)C)C(=O)C(=O)NC(C)C | – |
| < 4.00 | CCCC[C@H](NC(=O)OC(C)(C)C)C(=O)C(=O)N(C)[C@H](C)c1ccccc1 | – |
| 8.96 | CCCC[C@H](NC(=O)O[C@H](CCc1ccccc1)C(C)(C)C)C(=O)C(=O)N[C@H](C)c1ccccc1 | – |
| 5.38 | CCCC[C@H](NC(=O)OC(C)(C)C)C(=O)C(=O)N[C@@H](C)c1ccccc1 | – |
| 5.30 | CCCC[C@H](NC(=O)OC(C)(C)C)C(=O)C(=O)NCCc1ccccc1 | – |
| 4.68 | CCCC[C@H](NC(=O)OC(C)(C)C)C(=O)C(=O)NC | – |
| 9.10 | CCCC[C@H](NC(=O)O[C@H](CCCc1ccccc1)C(C)(C)C)C(=O)C(=O)N[C@H](C)c1ccccc1 | – |
| 6.04 | CCCC[C@H](NC(=O)O[C@@H](CCc1ccccc1)C(C)(C)C)C(=O)C(=O)N[C@H](C)c1ccccc1 | – |
